Measured values as given in ChEMBL document CHEMBL2424641, “Synthesis and evaluation of novel radioligands for positron emission tomography imaging of the orexin-2 receptor” (J Med Chem, 2013).
pKi: −log10 of the molar value. Calls of active or inactive are those of the source. The calls are words filed in the database; no cut-off is given here.

Tests used:
Orexin receptor type 2 = target: T1, Orexin receptor type 2 (Homo sapiens, UniProt O43614); assay: Displacement of [125I]-orexin-A from human OX2 receptor expressed in CHO cells after 30 mins by liquid scintillation counting analysis; format: cell-based
T1 sequence (O43614 whole entry): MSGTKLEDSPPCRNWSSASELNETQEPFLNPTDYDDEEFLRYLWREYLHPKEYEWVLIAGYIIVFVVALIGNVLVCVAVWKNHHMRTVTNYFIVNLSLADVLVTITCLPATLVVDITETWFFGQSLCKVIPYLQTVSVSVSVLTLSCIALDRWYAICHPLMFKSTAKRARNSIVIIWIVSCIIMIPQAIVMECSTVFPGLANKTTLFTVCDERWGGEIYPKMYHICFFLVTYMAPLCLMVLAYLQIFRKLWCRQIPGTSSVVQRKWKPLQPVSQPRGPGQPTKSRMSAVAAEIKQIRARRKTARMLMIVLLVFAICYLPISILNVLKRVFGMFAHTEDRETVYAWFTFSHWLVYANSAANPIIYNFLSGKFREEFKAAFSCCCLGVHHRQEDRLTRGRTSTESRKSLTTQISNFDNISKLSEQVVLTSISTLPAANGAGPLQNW
Method in brief: (§1)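 CHO membranes expressing human OX1R or OX2R (5 μg protein) incubated 30 min at rt with compound and [125I]-orexin A (2 nM stock) in HEPES buffer pH 7.5 with MgCl2, CaCl2, BSA. Nonspecific binding with 10 μM orexin A. Wells washed with HEPES/525 mM NaCl and DPM counted. % inhibition from test, control and nonspecific counts; mean of three wells.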

[1] = target: T2, Orexin receptor type 2 (Rattus norvegicus) (UniProt P56719); assay: Binding affinity to OX2 receptor in coronal rat brain neocortex layer 6 at 2.5 nM by autoradiography; format: tissue-based; settings: tested as the 11C-labelled form
T2 sequence (whole entry): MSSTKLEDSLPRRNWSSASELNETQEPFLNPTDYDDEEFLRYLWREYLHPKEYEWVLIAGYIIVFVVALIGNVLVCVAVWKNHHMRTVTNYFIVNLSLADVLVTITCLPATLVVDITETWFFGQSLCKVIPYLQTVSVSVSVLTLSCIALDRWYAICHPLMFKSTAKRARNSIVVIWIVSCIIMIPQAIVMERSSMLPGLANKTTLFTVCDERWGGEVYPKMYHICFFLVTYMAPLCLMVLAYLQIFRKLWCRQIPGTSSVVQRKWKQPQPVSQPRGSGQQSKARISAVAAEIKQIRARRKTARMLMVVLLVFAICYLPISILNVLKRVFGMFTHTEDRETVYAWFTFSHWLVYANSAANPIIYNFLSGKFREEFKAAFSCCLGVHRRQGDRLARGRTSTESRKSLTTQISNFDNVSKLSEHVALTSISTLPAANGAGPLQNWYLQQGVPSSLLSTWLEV
Method in brief: (§2)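 Rat brain sections (20 μm) preincubated 20 min at rt in 25 mM HEPES pH 7.4 with 5 mM MgCl2 and 1 mM CaCl2, then incubated 60 min at rt with 11C radioligand; nonspecific binding with 10 μM unlabeled compound. Sections washed three times in cold water, dried, exposed to imaging plate 1 h alongside calibrated radioactive standards.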

[2] = target: Melatonin receptor type 1A (Homo sapiens) (UniProt P48039); assay: Antagonist activity at melatonin MT1A receptor (unknown origin) expressed in HEK 293 cells coexpressing Gqi5 chimeric G-protein after 1 hr by fluorescence-based analysis; format: cell-based
Method in brief: (§3)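 HEK293 cells stably expressing target GPCR with Gqi5 chimeric G-protein, seeded on collagen I plates and cultured overnight; calcium dye loaded 1 h at 37 °C. Compound at final 3, 10, 30 μM preincubated 1 h at rt, then reference agonist added at EC20 or EC80; Ca2+ fluorescence read in real time.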

[3] = Ratio of flux ratio in pig LLC cells expressing MDR1 to flux ratio on pig LLC-PK1 cells; format: ADME, cell-based, Sus scrofa
Method in brief: (§4)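 LLC-PK1 and LLC-MDR1 monolayers, 5 days post-seeding, preincubated 2 h at 37 °C in HBSS/10 mM HEPES. Compound added apically or basally, 2 h at 37 °C; opposite side assayed by LC-MS. Papp = Q/t/C0/A; FR = Papp(b→a)/Papp(a→b); corrected FR = FR(LLC-MDR1)/FR(LLC-PK1).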

[4] = target: T2, Orexin receptor type 2 (Rattus norvegicus); assay: Binding affinity to OX2 receptor in coronal rat hypothalamus at 2.5 nM by autoradiography; settings: tested as the 11C-labelled form; method in brief: as §2
[5] = target: T3, Orexin/Hypocretin receptor type 1 (Homo sapiens, UniProt O43613); assay: Displacement of [125I]-orexin-A from human OX1 receptor expressed in CHO cells after 30 mins by liquid scintillation counting analysis; format: cell-based; method in brief: as §1
T3 sequence (O43613 whole entry): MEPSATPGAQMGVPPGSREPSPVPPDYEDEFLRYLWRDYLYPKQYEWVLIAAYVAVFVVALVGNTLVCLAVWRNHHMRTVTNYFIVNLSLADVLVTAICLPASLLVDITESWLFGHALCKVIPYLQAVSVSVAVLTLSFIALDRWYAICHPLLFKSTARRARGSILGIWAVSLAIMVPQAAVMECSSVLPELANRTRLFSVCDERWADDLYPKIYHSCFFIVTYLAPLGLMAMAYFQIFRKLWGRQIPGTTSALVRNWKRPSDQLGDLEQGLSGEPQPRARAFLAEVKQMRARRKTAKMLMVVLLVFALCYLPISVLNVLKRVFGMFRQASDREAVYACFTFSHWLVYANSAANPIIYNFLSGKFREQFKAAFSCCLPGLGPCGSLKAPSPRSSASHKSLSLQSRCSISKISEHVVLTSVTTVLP

[6] = Octanol-phosphate buffer partition coefficient, log D of the compound at pH 7.4 by Shake flask method; format: physicochemical
Method in brief: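 [11C]-labelled compound (about 200 000 cpm) in n-octanol and 0.1 M PBS pH 7.4, vortexed 3 min at rt and centrifuged; weighed aliquots of each phase γ-counted, with the organic layer repartitioned until stable. log D = log(cpm/g octanol ÷ cpm/g PBS); triplicate.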

[7] = Flux ratio of permeability from apical to basolateral to basolateral to apical side in pig LLC cells expressing MDR1 after 2 hrs; format: ADME, cell-based, Sus scrofa; method in brief: as §4
[8] = target: T2, Orexin receptor type 2 (Rattus norvegicus); assay: Binding affinity to OX2 receptor in rat brain neocortex layer 6 at 3.6 nM by autoradiography in presence of EMPA; format: tissue-based; settings: tested as the 11C-labelled form
Thalamus = assay: Drug uptake in P-gp-knockout rat thalamus at 78.7 to 189.8 MBq, iv after 90 mins by PET analysis; format: ADME, organism-based; settings: in vivo, 1.5 h
Method in brief: (§5)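 Male Mdr1a-knockout rats (410−500 g) under 1.5% isoflurane at 37 °C; [11C] tracer 78.7−189.8 MBq by tail vein. 90 min list-mode microPET scan with filtered back-projection; ROIs drawn on MRI template; decay-corrected %ID/mL, n = 3. Blocking: unlabeled compound 10 mg/kg po in 5% DMSO/10% cremophor in 10 mM HCl, given 1 h before tracer.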

LLC-PK1 = assay: Flux ratio of permeability from apical to basolateral to basolateral to apical side in pig LLC-PK1 cells after 2 hrs; format: ADME, cell-based, Sus scrofa; settings: llc-pk1, 2 h; method in brief: as §4
[9] = target: T2, Orexin receptor type 2 (Rattus norvegicus); assay: Binding affinity to OX2 receptor in coronal rat neocortex layer 6 at 2 nM by autoradiography; settings: tested as the 11C-labelled form; method in brief: as §2
[10] = target: Cannabinoid receptor 1 (Homo sapiens) (UniProt P21554); assay: Antagonist activity at cannabinoid CB1 receptor (unknown origin) expressed in HEK 293 cells coexpressing Gqi5 chimeric G-protein after 1 hr by fluorescence-based analysis; format: cell-based; method in brief: as §3
[11] = Drug uptake in P-gp-knockout rat neocortex at 78.7 to 189.8 MBq, iv after 90 mins by PET analysis; format: ADME, organism-based; settings: in vivo, 1.5 h; method in brief: as §5
Hippocampus = assay: Drug uptake in P-gp-knockout rat hippocampus at 78.7 to 189.8 MBq, iv after 90 mins by PET analysis; format: ADME, organism-based; settings: in vivo, 1.5 h; method in brief: as §5
Cerebellum = assay: Drug uptake in P-gp-knockout rat cerebellum at 78.7 to 189.8 MBq, iv after 90 mins by PET analysis in presence of 10 mg/kg, po unlabeled compound; format: ADME, organism-based; parameters: dose 10 mg/kg, route oral; settings: in vivo, 1.5 h; method in brief: as §5
[12] = target: T2, Orexin receptor type 2 (Rattus norvegicus); assay: Binding affinity to OX2 receptor in rat brain neocortex layer 6 at 3.6 nM by autoradiography in presence of suvorexant; format: tissue-based; settings: tested as the 11C-labelled form
[13] = HEK293, tested as the 11C-labelled form

Melatonin receptor type 1A (Homo sapiens), sequence (P48039 whole entry): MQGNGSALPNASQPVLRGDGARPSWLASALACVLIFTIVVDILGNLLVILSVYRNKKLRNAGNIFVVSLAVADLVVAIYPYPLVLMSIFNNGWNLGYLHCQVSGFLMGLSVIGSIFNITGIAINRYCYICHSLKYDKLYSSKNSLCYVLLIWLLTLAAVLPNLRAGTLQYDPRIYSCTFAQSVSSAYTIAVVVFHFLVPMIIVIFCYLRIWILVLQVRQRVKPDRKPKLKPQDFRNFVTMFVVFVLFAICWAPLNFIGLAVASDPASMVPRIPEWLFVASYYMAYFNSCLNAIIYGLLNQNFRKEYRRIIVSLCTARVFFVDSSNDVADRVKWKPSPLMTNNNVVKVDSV
Cannabinoid receptor 1 (Homo sapiens), sequence (P21554 whole entry): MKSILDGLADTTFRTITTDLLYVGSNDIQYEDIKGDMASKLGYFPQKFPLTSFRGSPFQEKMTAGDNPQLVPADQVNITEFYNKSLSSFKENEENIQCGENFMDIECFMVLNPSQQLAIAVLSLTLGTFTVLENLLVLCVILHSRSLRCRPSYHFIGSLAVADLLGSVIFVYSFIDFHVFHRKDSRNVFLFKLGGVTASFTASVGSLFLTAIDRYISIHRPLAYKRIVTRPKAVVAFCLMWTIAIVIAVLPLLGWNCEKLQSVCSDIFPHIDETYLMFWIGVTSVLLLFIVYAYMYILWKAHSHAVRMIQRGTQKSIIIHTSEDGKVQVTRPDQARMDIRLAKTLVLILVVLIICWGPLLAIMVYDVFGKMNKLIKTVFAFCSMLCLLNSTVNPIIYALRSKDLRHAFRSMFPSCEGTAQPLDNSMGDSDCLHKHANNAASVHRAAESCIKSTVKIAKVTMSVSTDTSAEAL

For `COCc1nc(C)ncc1OC[C@@]1(c2cccc(F)c2)C[C@H]1C(=O)Nc1ccc(F)cn1`, the pKi (Orexin receptor type 2) was 9.00, the Activity [1] was “Active” and the Activity ([2]; HEK293) was “Active”. For the same molecule, the Activity [2, 13] was “Active”, the Ratio [3] was 3.11 and the Activity [4] was “Active”. It also gave a pKi [5] of 9.00, a logD [6] of 2.97 and a Ratio [7] of 2.61. The Activity [8] was “inactive”, the Drug uptake (Thalamus) was “Active” and the Ratio (LLC-PK1) was 0.84. For the same molecule, the Activity [9] was “Active”, the Activity ([10]; HEK293) was “Active” and the Activity [10, 13] was “Active”. The Drug uptake [11] was “Active”, the Drug uptake (Hippocampus) was “Active” and the Drug uptake (Cerebellum) was “Active”. The Activity [12] was “inactive”.
In the case of `COCc1nc(C)ncc1OC[C@@]1(c2ccccc2)C[C@H]1C(=O)Nc1ccc(F)cn1`, the pKi (Orexin receptor type 2) was 9.00, the Ratio [3] was 2.03 and the pKi [5] was 8.05. It also gave a Ratio [7] of 1.97 and a Ratio (LLC-PK1) of 0.97.
